Measured values reported in ChEMBL document CHEMBL1671747, “Efficacy and safety of intravenous peramivir for treatment of seasonal influenza virus infection” (Antimicrob Agents Chemother, 2010).
Activity calls are given as the source filed them. No cut-off for these calls is given here.

Assays:
[1] = system: Homo sapiens; assay: Toxicity in human patient infected with Influenza virus assessed as nausea at 600 mg, iv; assay type: organism-based; settings: in vivo
Summary of the method: (§1)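 In this randomized trial, subjects received a single intravenous infusion of peramivir (300 mg or 600 mg) or matching placebo; the median infusion lasted 0.63 h. Subjects were followed at visits on days 1, 2 (optional), 3, 5, 9 and 14. Adverse-event incidences across the 298 treated subjects were compared with placebo using Fisher's exact test.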

[2] = system: Homo sapiens; assay: Toxicity in human patient infected with Influenza virus assessed as lymphocyte morphology abnormal at 600 mg, iv; assay type: organism-based; settings: in vivo
Summary of the method: (§2)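 Adults with seasonal influenza received one intravenous infusion of peramivir (300 or 600 mg) or matching placebo; the median infusion lasted 0.63 h. Blood for haematology, including the white-cell differential, was taken at baseline and on days 3 and 14. Tests were run by blinded technicians. Adverse-event incidence in the 298-subject safety population was compared with placebo by Fisher's exact test.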

[3] = system: Homo sapiens; assay: Toxicity in human patient infected with Influenza virus assessed as increase in blood phosphate at 600 mg, iv; assay type: organism-based; settings: in vivo
Summary of the method: (§3)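 One IV dose of 300 or 600 mg or placebo was given to adults with influenza. Blood (hematology, biochemistry) and urine (including NAG, β2- and α1-microglobulin, protein) were sampled at baseline, day 3 and day 14 by blinded technicians. Adverse-event incidence versus placebo was compared by Fisher's exact test.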

[4] = system: Homo sapiens; assay: Toxicity in human patient infected with Influenza virus assessed as increase in alanine aminotransferase at 600 mg, iv; assay type: organism-based; settings: in vivo; summary of the method: as §3
[5] = system: Homo sapiens; assay: Toxicity in human patient infected with Influenza virus assessed as diarrhea at 600 mg, iv; assay type: organism-based; settings: in vivo
Summary of the method: (§4)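 Adverse events were recorded after one IV dose of 300 or 600 mg or placebo in adults with influenza. Incidence in each peramivir group was compared with placebo by Fisher's exact test.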

[6] = system: Homo sapiens; assay: Toxicity in human patient infected with Influenza virus assessed as increase in blood bilirubin at 300 mg, iv; assay type: organism-based; settings: in vivo; summary of the method: as §3
[7] = system: Influenza A virus; assay: Antiviral activity against Influenza A virus H1N1 infected in human patient assessed as alleviation time of symptoms at 300 mg, iv (reference value: 81.4 hrs); assay type: functional
[8] = system: Homo sapiens; assay: Toxicity in human patient infected with Influenza virus assessed as increase in blood creatinine level at 600 mg, iv; assay type: organism-based; settings: in vivo; summary of the method: as §3
[9] = system: Homo sapiens; assay: Toxicity in human patient infected with Influenza virus assessed as beta2 microglobulin in urine at 300 mg, iv; assay type: organism-based; settings: in vivo; summary of the method: as §3
[10] = system: Homo sapiens; assay: Toxicity in human patient infected with Influenza virus assessed as occurrence of nausea at 600 mg, iv; assay type: organism-based; settings: in vivo; summary of the method: as §1
[11] = system: Homo sapiens; assay: Toxicity in human patient infected with Influenza virus assessed as diarrhea at 300 mg, iv; assay type: organism-based; settings: in vivo; summary of the method: as §4
[12] = system: unidentified influenza virus; assay: Antiviral activity against Influenza virus infected in human patient assessed as decrease in virus-positive patients at 300 mg, iv on day 9; assay type: functional
Summary of the method: (§5)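 Nasal and throat swabs were taken at baseline and on days 2, 3, 5 and 9, held in 2 ml transport medium, and titrated on MDCK cells in triplicate: 10-fold dilutions, 3 μg/ml trypsin, 1 h adsorption, washes, then 3 days at 37°C. CPE gave TCID50/ml by Spearman-Karber; positive meant ≥1.1 log10 TCID50/ml. Proportions were compared by Mantel-Haenszel test stratified for smoking and baseline score.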

[13] = system: Homo sapiens; assay: Toxicity in human patient infected with Influenza virus assessed as decrease in white blood cell count at 300 mg, iv; assay type: organism-based; settings: in vivo; summary of the method: as §3
[14] = system: Homo sapiens; assay: Toxicity in human patient infected with Influenza virus assessed as increase in blood bilirubin at 600 mg, iv; assay type: organism-based; settings: in vivo; summary of the method: as §3
[15] = system: Homo sapiens; assay: Toxicity in human patient infected with Influenza virus assessed as increase in blood phosphate at 300 mg, iv; assay type: organism-based; settings: in vivo; summary of the method: as §3
[16] = system: Homo sapiens; assay: Toxicity in human patient infected with Influenza virus assessed as increase in blood lactate dehydrogenase at 600 mg, iv; assay type: organism-based; settings: in vivo; summary of the method: as §3
[17] = system: unidentified influenza virus; assay: Antiviral activity against Influenza virus infected in human patient assessed as decrease in virus-positive patients at 300 mg, iv on day 3; assay type: functional; summary of the method: as §5
[18] = system: Homo sapiens; assay: Toxicity in human patient infected with Influenza virus assessed as beta-N-Acetyl-D-glucosaminidase at 600 mg, iv; assay type: organism-based; settings: in vivo; summary of the method: as §3
[19] = system: Homo sapiens; assay: Toxicity in human patient infected with Influenza virus assessed as occurrence of otitis at 600 mg, iv; assay type: organism-based; settings: in vivo; summary of the method: as §1
[20] = system: Influenza A virus; assay: Antiviral activity against influenza A virus H1N1 infected in MDCK cells assessed as inhibition of neuraminidase activity by fluorimetric assay; assay type: functional, organism-based
Summary of the method: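 Viruses were isolated from baseline patient swabs on MDCK cells. Neuraminidase inhibition was measured by a standard fluorometric assay. IC50 came from plotting percent inhibition of neuraminidase activity against inhibitor concentration, reported as mean ± SD of three independent experiments.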

[21] = system: Homo sapiens; assay: Toxicity in human patient infected with Influenza virus assessed as increase in aspartate aminotransferase at 300 mg, iv; assay type: organism-based; settings: in vivo; summary of the method: as §3
[22] = system: Influenza A virus; assay: Antiviral activity against Influenza A virus H3N2 infected in human patient assessed as alleviation time of symptoms at 300 mg, iv (reference value: 81 hrs); assay type: functional
[23] = system: Homo sapiens; assay: Toxicity in human patient infected with Influenza virus assessed as lymphocyte morphology abnormal at 300 mg, iv; assay type: organism-based; settings: in vivo; summary of the method: as §2
[24] = system: Influenza A virus; assay: Antiviral activity against Influenza A virus H3N2 infected in human patient assessed as alleviation time of symptoms at 600 mg, iv (reference value: 81 hrs); assay type: functional
[25] = system: Homo sapiens; assay: Toxicity in human patient infected with Influenza virus assessed as increase in alpha1 microglobulin at 600 mg, iv; assay type: organism-based; settings: in vivo; summary of the method: as §3
[26] = system: Plasma; assay: Plasma concentration in human at 600 mg, iv after 18 to 24 hrs; assay type: ADME, organism-based; settings: in vivo
Summary of the method: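 Subjects received a single IV infusion of 300 or 600 mg (mean 5.0 or 10.0 mg/kg; median infusion 0.63 h). Plasma was sampled just before the infusion ended, and on days 2 and 3. Samples were deproteinized and run on C18 LC/MS-MS. Values are medians at end of infusion, 18–24 h and 36–48 h after infusion.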

[27] = system: Homo sapiens; assay: Toxicity in human patient infected with Influenza virus assessed as occurrence of diarrhea at 600 mg, iv; assay type: organism-based; settings: in vivo; summary of the method: as §1
[28] = system: Homo sapiens; assay: Toxicity in human patient infected with Influenza virus assessed as increase in blood glucose level at 600 mg, iv; assay type: organism-based; settings: in vivo; summary of the method: as §3
[29] = system: Homo sapiens; assay: Toxicity in human patient infected with Influenza virus assessed as decrease in total Protein at 600 mg, iv; assay type: organism-based; settings: in vivo; summary of the method: as §3
[30] = system: unidentified influenza virus; assay: Antiviral activity against Influenza virus infected in human patient assessed as decrease in virus-positive patients at 600 mg, iv on day 3; assay type: functional; summary of the method: as §5
[31] = system: Homo sapiens; assay: Toxicity in human patient infected with Influenza virus assessed as nasopharyngitis at 300 mg, iv; assay type: organism-based; settings: in vivo; summary of the method: as §1
[32] = system: Homo sapiens; assay: Toxicity in human patient infected with Influenza virus assessed as increase in aspartate aminotransferase at 600 mg, iv; assay type: organism-based; settings: in vivo; summary of the method: as §3
[33] = system: unidentified influenza virus; assay: Antiviral activity against Influenza virus infected in human patient assessed as reduction in fever at 600 mg, iv after 24 hrs; assay type: functional, organism-based
Summary of the method: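 A single IV dose of 300 or 600 mg or placebo was given to adults with seasonal influenza. The outcome was the proportion of subjects with postbaseline normal temperature (<37.0°C). Groups were compared by Mantel-Haenszel test stratified for smoking and baseline composite symptom score.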

[34] = system: Homo sapiens; assay: Toxicity in human patient infected with Influenza virus assessed as increase in monocyte at 300 mg, iv; assay type: organism-based; settings: in vivo; summary of the method: as §2
[35] = system: Homo sapiens; assay: Toxicity in human patient infected with Influenza virus assessed as monocyte at 600 mg, iv; assay type: organism-based; settings: in vivo; summary of the method: as §2

CCC(CC)[C@H](NC(C)=O)[C@@H]1[C@H](O)[C@@H](C(=O)O)C[C@H]1NC(=N)N [PERAMIVIR ANHYDROUS]
Activity [1]: Toxic | Activity [2]: Toxic | Activity [3]: Toxic | Activity [4]: Toxic | Activity [5]: Toxic | Activity [6]: Toxic | Time [7]: 52.5 h | Activity [8]: Toxic | Activity [9]: Toxic | Activity [10]: 6.1% | Activity [11]: Toxic | inhibition (INH) [12]: 0% | Activity [13]: Toxic | Activity [14]: Toxic | Activity [15]: Toxic | Activity [16]: Toxic | inhibition (INH) [17]: 36.8% | Activity [18]: Toxic | Activity [19]: 1% | IC50 [20]: 9.43 nM | Activity [21]: Toxic | Time [22]: 76.1 h | Activity [23]: Toxic | Time [24]: 50.5 h | Activity [25]: Toxic | Cp [26]: 32.8 ng/mL | Activity [27]: 15.2% | Activity [28]: Toxic | Activity [29]: Toxic | inhibition (INH) [30]: 25.8% | Activity [31]: Toxic | Activity [32]: Toxic | Activity [33]: Active | Activity [34]: Toxic | Activity [35]: Toxic
